# Experimental data collected from several papers.
# Each line is one published result; the experiments were not run side by side. pIC50: −log10 of the molar value.
# Read-out: cell growth or viability
SMILES,cell line,test,conditions,quantity,value
COc1cc2c(c3c1C(=O)C[C@@H](c1ccccc1)O3)[C@H]1[C@@H](O2)OC(C)(C)[C@@H]1OC(C)=O,Raji,MTS,48 h,pIC50,< 5.00
O=c1c2ccccc2nc(S)n1-c1ccccc1,HCT-116,LDH,"200 µg/mL, 24 h",viability,73.5%
CCCc1cc(=O)n2nc(NCc3c(F)cc(Cl)cc3F)c(C#N)c2[nH]1,U-87 MG,ATP luminescence,72 h,pIC50,< 4.30
Cc1cc(N(CCOS(C)(=O)=O)CCOS(C)(=O)=O)ccc1C=O,SN12K1,,,IC50,0.79 µg/mL
CC1=C(O)C(=O)C=C2C1=CC=C1[C@@]2(C)CC[C@@]2(C)[C@@H]3C[C@](C)(C(=O)O)CC[C@]3(C)CC[C@]12C,AGS,MTT,48 h,pIC50,6.41
COc1cccc2c1C(=O)c1c(O)c3c(c(O)c1C2=O)C[C@@](O)(C(=O)CO)C[C@@H]3O[C@H]1C[C@H](N)[C@H](O)[C@H](C)O1,SK-OV-3,,48 h,IC50,1.2 µg/mL
CC[C@@]1(OC(=O)CN)C(=O)OCc2c1cc1n(c2=O)Cc2cc3cc4c(cc3nc2-1)OCO4,HCT-116,MTT,,pIC50,7.60
Cc1c(Cc2cccc(N(C)S(=O)(=O)CCCNCCCC(=O)N3CCN(c4ccc(Nc5c(C(N)=O)cnc6ccc(-c7cnc8ccccc8c7)cc56)cc4C(F)(F)F)CC3)c2)c(=O)oc2cc(OC(=O)N(C)C)ccc12,HCT-116,CCK-8,,GI50,5470 nM
Cc1cccc(-n2ncc(Cl)c(Cl)c2=O)c1,PC-9,resazurin,96 h,pIC50,6.19
CC[C@@]1(OC(=O)C(C)c2ccc(CC(C)C)cc2)C(=O)OCc2c1cc1n(c2=O)Cc2cc3cc4c(cc3nc2-1)OCO4 (stereo partly shown),HCT-116,MTT,,pIC50,< 5.30
Cc1cc(N(CCO)CCO)ccc1C=O,SN12K1,,,IC50,> 10 µg/mL
Cc1cccc2c(CNCC3(N4CCCC4)COC3)c[nH]c12,U-87 MG,,"30 µM, 48 h",viability,3.42%
CC[C@@]1(OC(=O)[C@@H](N)Cc2ccccc2)C(=O)OCc2c1cc1n(c2=O)Cc2cc3cc4c(cc3nc2-1)OCO4,HCT-116,MTT,,pIC50,7.42
